# Results as given in ChEMBL document CHEMBL3352624, “Vanillin-derived antiproliferative compounds influence Plk1 activity” (Bioorg Med Chem Lett, 2014).
# Active and inactive are the calls of the source. No cut-off for these calls is given here.
# System: HeLa
# Test: Induction of apoptosis in human HeLa cells assessed as increase in PARP cleavage at 33 uM after 48 hrs by Western blot analysis
# Format: functional, cell-based
# Details: not given
# Procedure, shortened: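 HeLa cells were harvested 48 h after compound incubation, with untreated medium controls. Western blotting against Parp detected both full-length protein and its apoptotic cleavage product.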
row,SMILES,Activity
1,COc1cc(CNCc2ccncc2)ccc1OCc1ccc(Cl)cc1,Active

# System: HeLa
# Test: Induction of apoptosis in human HeLa cells assessed as caspase-3/7 activation after 48 hrs […]
# Format: functional, cell-based
# Details: not given
# Procedure, shortened: (§1)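 Caspase 3/7 activation in HeLa cells was read 48 h after treatment by luminescence and reported as relative RLU versus medium-only controls. n = 3, mean SD.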
row,SMILES,Activity
1,COc1cc(CNCc2ccncc2)ccc1OCc1ccc(Cl)cc1,Dose-dependent effect

# System: HeLa
# Test: Induction of apoptosis in human HeLa cells assessed as caspase-3/7 activation at 1 nM to 66 uM by […]
# Format: functional, cell-based
# Details: TDE = time-dependent effect
# Procedure, shortened: as §1
row,SMILES,Activity
1,COc1cc(CNCc2ccncc2)ccc1OCc1ccc(Cl)cc1,tde

# System: HeLa
# Test: Antiproliferative activity against human HeLa cells assessed as growth inhibition after 24 to 72 hrs
# Format: functional, cell-based
# Details: Homo sapiens, HeLa; read-out: EC50
# Procedure, shortened: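 HeLa cells were exposed to compound for 24–72 h, with medium-only cells as control. Surviving cells are expressed as a percentage of control cell number at 72 h. n = 3.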
row,SMILES,EC50
1,COc1cc(CNCc2ccncc2)ccc1OCc1cnc(Cl)c(Cl)c1,0.22 µM
2,COc1cc(CNCCNC(=O)c2cnon2)ccc1OCc1ccc(Cl)nc1,24 µM
3,COCCNCc1ccc(OCc2ccc(Cl)nc2)c(OC)c1,97 µM
4,COc1cc(CNCc2ccccn2)ccc1OCc1cccc(Cl)c1,18 µM
5,COc1cc(CNCc2ccncc2)ccc1OCc1cccc(F)c1,4.8 µM
6,COc1ccc(CCNCc2ccc(OCc3cccs3)c(OC)c2)cc1OC,18 µM
7,COc1cc(CNCCNc2ccnc3cc(Cl)ccc23)ccc1OCc1ccc(Cl)nc1,2.7 µM
8,COc1cc(OCc2ccc(Cl)nc2)ccc1CNCc1ccncc1,3.3 µM
9,COc1cc(CNCCc2ccccc2F)ccc1OCc1ccc(Cl)nc1,18 µM
10,COc1cc(CNc2nc[nH]n2)ccc1OCc1ccc(Cl)nc1,69 µM
11,COc1cc(CNCCCN2CCOCC2)ccc1OCc1ccc(Cl)nc1,> 100 µM
12,COc1cc(OCc2ccc(Cl)cc2)ccc1CNCc1ccncc1,0.44 µM
13,COc1cc(CNCc2ccncc2)ccc1OCc1ccc(F)cc1,6.4 µM
14,COc1cc(CNCC(=O)c2ccccc2)ccc1OCc1ccc(Cl)nc1,60 µM
15,COc1cc(CNCc2ccncc2)ccc1OCc1ccc(Cl)nc1,0.4 µM
16,COc1cc(CNCCc2ccccc2)ccc1OCc1ccc(Cl)nc1,61 µM
17,COc1ccc(CCNCc2ccc(OCc3ccc(Cl)nc3)c(OC)c2)cc1OC,18 µM
18,COc1cc(CNCc2ccccc2)ccc1OCc1ccc(Cl)nc1,90 µM
19,COc1cc(CNCc2ccccn2)ccc1OCc1c(Cl)cccc1Cl,6.1 µM
20,COc1cc(CNCCCN(C)C)ccc1OCc1ccc(Cl)nc1,5 µM
21,Clc1ccc(COc2ccc(CNCc3ccncc3)cc2)cc1,4 µM
22,COc1cc(CNCCc2c[nH]c3ccccc23)ccc1OCc1ccc(Cl)nc1,8 µM
23,COc1cc(CNCc2ccccn2)ccc1OCc1ccccc1Cl,22 µM

row,SMILES,EC50
1,COc1cc(OCc2cnc(Cl)c(Cl)c2)ccc1CNCc1ccncc1,0.4 µM
2,COc1cc(CNCCSc2nnnn2C)ccc1OCc1ccc(Cl)nc1,86 µM
3,COc1cc(CNCc2cccs2)ccc1OCc1ccc(Cl)nc1,96 µM
4,COc1cc(CNCCc2ccc(F)cc2)ccc1OCc1ccc(Cl)nc1,16 µM
5,COc1ccc(CCNCc2ccc(OCC(=O)N3CCCCC3)c(OC)c2)cc1OC,87 µM
6,COc1cc(CNCc2ccccn2)ccc1OCc1ccc(Cl)c(Cl)c1,13 µM
7,COc1cc(CNCc2ccncc2)ccc1OCc1ccc(Cl)cc1,0.89 µM
8,COc1cc(CNCCc2ccc(S(N)(=O)=O)cc2)ccc1OCc1ccc(Cl)nc1,12 µM
9,COc1cc(CNCc2ccncc2)ccc1OCc1ccccc1F,5.1 µM
10,COc1cc(CNCCc2ccncc2)ccc1OCc1ccc(Cl)nc1,55 µM
11,COc1ccc(COc2ccc(CNCc3ccncc3)cc2OC)cc1,5 µM
12,COc1cc(CNCc2ccc3c(c2)OCO3)ccc1OCc1ccc(Cl)nc1,71 µM
13,COc1cc(CNCc2ccncc2)ccc1OCc1ccc([N+](=O)[O-])cc1,0.44 µM
14,COc1ccc(CCNCc2ccc(OCC(=O)NC(C)(C)C)c(OC)c2)cc1OC,> 100 µM
15,COc1cc(CNCc2ccncc2)ccc1OCc1ccc(Cl)cc1Cl,3.9 µM
16,COc1cc(CNCc2ccncc2)ccc1OCc1ccc(C(F)(F)F)cc1,2.4 µM
17,COc1ccc(CCNCc2ccc(OCC(=O)N3CCOCC3)c(OC)c2)cc1OC,85 µM
18,COc1cc(CNCc2cccnc2)ccc1OCc1ccc(Cl)nc1,5 µM
19,CCOc1cc(CNCc2ccncc2)ccc1OCc1ccc(Cl)cc1,2.5 µM
20,COc1cc(CNCc2ccncc2)ccc1OCc1ccc(C)cc1,5 µM
21,COc1cc(CNCC2CCCO2)ccc1OCc1ccc(Cl)nc1 (centres undefined),66 µM
22,COc1cc(CNCc2ccncc2)ccc1OCc1ccc(Cl)c(Cl)c1,4 µM

# Same assay, conditions: hela
row,SMILES,EC50
1,COc1cc(CNCc2ccc(C(=O)O)cc2)ccc1OCc1ccc(Cl)nc1,ND(Insoluble)
2,COc1cc(CNC2CCCCC2)ccc1OCc1ccc(Cl)nc1,ND(Insoluble)
3,COc1ccc(CCNCc2ccc(OCc3ccc(Cl)nc3)c(OC)c2)cc1,ND(Insoluble)

# Molecular target: Serine/threonine-protein kinase PLK1 (Homo sapiens, UniProt P53350)
# Sequence (P53350 whole entry): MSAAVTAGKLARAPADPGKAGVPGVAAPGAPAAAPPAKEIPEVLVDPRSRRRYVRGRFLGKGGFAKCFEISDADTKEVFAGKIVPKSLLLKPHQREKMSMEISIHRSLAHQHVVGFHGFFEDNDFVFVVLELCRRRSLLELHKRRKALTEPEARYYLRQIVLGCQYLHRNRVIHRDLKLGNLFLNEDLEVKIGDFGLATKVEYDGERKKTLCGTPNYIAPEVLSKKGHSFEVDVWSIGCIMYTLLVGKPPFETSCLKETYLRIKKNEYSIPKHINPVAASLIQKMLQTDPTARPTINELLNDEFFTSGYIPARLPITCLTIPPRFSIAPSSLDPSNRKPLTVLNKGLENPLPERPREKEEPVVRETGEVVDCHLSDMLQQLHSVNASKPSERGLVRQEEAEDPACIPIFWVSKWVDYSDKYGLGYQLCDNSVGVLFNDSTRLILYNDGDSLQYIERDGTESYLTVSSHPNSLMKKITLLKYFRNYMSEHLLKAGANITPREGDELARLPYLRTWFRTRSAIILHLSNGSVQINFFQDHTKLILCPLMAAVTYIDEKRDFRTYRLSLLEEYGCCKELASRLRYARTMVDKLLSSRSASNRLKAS
# Test: Inhibition of Plk1 immunoprecipitated from human HeLa cells using casein substrate after 12 to 26 hrs by autoradiography
# Format: cell-based
# Details: not given
# Procedure, shortened: (§2)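 HeLa cells were synchronized and incubated with compound. Plk1, Plk2 or Plk3 was then immunoprecipitated from the cells and assayed for kinase activity with casein as substrate. Activity was read by autoradiography.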
row,SMILES,IC50
1,COc1cc(CNCc2ccncc2)ccc1OCc1ccc(Cl)cc1,0.003 µM

# Molecular target: Serine/threonine-protein kinase PLK3 (Homo sapiens, UniProt Q9H4B4)
# Sequence (Q9H4B4 whole entry): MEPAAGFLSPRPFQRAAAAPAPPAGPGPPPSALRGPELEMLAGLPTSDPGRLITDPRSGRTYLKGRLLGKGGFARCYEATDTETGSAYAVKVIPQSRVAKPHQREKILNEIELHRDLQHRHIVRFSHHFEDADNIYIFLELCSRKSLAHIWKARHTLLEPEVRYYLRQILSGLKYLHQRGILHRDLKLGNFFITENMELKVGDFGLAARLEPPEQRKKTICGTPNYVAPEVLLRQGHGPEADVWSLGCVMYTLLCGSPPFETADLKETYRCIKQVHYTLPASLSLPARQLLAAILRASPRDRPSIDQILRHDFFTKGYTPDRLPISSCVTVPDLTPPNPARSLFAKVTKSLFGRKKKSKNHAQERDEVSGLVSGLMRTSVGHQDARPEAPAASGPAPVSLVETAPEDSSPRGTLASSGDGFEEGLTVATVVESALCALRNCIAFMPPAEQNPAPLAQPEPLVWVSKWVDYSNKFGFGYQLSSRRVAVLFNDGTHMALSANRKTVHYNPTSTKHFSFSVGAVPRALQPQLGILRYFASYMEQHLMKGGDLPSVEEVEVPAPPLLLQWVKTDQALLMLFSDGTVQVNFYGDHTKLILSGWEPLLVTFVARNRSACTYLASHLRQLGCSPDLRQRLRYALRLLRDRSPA
# Test: Inhibition of Plk3 immunoprecipitated from human HeLa cells using casein substrate after 12 to 26 hrs by autoradiography
# Format: cell-based
# Details: not given
# Procedure, shortened: as §2
row,SMILES,IC50
1,COc1cc(CNCc2ccncc2)ccc1OCc1ccc(Cl)cc1,> 10 µM

# Molecular target: Serine/threonine-protein kinase PLK2 (Homo sapiens, UniProt Q9NYY3)
# Sequence (Q9NYY3 whole entry): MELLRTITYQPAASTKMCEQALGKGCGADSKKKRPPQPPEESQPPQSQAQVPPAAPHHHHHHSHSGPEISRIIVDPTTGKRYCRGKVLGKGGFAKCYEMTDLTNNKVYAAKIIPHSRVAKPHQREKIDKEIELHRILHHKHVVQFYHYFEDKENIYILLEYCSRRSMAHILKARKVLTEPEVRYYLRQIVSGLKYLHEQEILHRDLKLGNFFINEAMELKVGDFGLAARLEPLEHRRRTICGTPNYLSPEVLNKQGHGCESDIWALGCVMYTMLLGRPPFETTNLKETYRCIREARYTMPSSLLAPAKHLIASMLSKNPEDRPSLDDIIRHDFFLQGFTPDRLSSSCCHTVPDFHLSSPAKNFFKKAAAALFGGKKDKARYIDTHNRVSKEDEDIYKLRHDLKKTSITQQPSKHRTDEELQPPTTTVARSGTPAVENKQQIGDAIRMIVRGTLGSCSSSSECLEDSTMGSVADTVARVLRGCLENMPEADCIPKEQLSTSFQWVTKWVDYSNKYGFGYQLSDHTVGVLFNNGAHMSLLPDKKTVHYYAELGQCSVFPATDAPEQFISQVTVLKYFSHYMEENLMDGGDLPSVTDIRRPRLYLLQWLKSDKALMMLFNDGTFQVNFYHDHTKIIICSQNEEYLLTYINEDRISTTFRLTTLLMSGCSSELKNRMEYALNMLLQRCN
# Test: Inhibition of Plk2 immunoprecipitated from human HeLa cells using casein substrate after 12 to 26 hrs by autoradiography
# Format: cell-based
# Details: not given
# Procedure, shortened: as §2
row,SMILES,IC50
1,COc1cc(CNCc2ccncc2)ccc1OCc1ccc(Cl)cc1,> 10 µM
